Reference: ChEMBL document CHEMBL1128287, “Ketanserin analogues: the effect of structural modification on 5-HT2 serotonin receptor binding” (J Med Chem, 1995)

Legend:
[1] = biological target: 5-hydroxytryptamine receptor 2A (Rattus norvegicus, UniProt P14842); assay: Binding affinity against 5-hydroxytryptamine 2A receptor
In short: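 Brain tissue homogenized in Tris-HCl 50 mM, MgCl2 10 mM, pH 7.4, then washed, incubated 15 min at 37 °C, and resuspended with 0.1% ascorbate and 10⁻⁵ M pargyline. Triplicate tubes held 5 mg wet tissue and 0.4 nM [³H]-ketanserin, with 1.0 μM cinanserin defining nonspecific binding. Incubated 15 min at 37 °C, then filtered. Ki = IC50/(1 + D*/KD*).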

[2] = biological target: T1, 5-hydroxytryptamine receptor 2C (Rattus norvegicus, UniProt P08909); assay: Binding affinity against 5-hydroxytryptamine 2C receptor
T1 sequence (P08909 whole entry): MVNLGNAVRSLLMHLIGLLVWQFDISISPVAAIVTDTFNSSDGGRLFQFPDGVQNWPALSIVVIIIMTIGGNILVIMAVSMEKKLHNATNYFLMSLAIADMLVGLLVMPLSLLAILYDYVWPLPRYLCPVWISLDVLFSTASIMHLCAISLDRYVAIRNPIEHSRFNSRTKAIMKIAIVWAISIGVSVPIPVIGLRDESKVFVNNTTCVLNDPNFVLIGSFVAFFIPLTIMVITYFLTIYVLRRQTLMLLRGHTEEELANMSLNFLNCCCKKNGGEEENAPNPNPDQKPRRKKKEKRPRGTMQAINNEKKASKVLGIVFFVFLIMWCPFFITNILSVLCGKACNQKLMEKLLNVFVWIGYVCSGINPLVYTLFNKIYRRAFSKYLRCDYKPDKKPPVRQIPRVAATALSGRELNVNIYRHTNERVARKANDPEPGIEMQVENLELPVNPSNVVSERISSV
In short: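 Washed brain membranes in Tris-HCl/MgCl2 pH 7.4 with ascorbate and pargyline. Triplicate tubes held 10 mg wet tissue, 1 nM [³H]-mesulergine, and 100 nM spiperone in every tube to block 5-HT2A sites. Nonspecific binding was defined with 1.0 μM mianserin. Incubated 15 min at 37 °C, then filtered and counted. Ki came from IC50 corrected for radioligand concentration and KD.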

[3] = biological target: Serotonin receptor 2a and 2c (5HT2A and 5HT2C) (Rattus norvegicus) (UniProt P08909+P14842); assay: Selectivity as the ratio of Ki value towards 5-hydroxytryptamine 2C receptor to that of 5-hydroxytryptamine 2A receptor; format: protein assay
Serotonin receptor 2a and 2c (5HT2A and 5HT2C) (Rattus norvegicus), sequence (P14842 whole entry, looked up, one chain of several): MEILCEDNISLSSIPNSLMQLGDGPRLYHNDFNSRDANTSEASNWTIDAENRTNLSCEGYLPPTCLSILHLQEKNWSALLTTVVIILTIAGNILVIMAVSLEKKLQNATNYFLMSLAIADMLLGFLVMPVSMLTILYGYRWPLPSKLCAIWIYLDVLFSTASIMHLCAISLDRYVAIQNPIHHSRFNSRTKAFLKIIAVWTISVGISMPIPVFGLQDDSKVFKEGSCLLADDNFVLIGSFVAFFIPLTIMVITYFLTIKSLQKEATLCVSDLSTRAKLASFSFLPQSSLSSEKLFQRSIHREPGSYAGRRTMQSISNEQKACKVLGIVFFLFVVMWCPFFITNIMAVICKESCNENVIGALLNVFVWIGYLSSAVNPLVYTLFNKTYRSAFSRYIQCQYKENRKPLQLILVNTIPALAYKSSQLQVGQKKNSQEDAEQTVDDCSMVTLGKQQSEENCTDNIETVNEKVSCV

5-hydroxytryptamine receptor 2A, sequence (P14842 whole entry): as the sequence (P14842 whole entry, looked up, one chain of several) above

Row | Structure (SMILES) | Ki [1] | Ki [2] | Selectivity [3]
1 | c1ccc(CCCCN2CCN(Cc3ccccc3)CC2)cc1 | 240 nM | > 10000 nM | > 40
2 | O=C(c1ccccc1)C1CCN(CCCCc2ccccc2)CC1 | 10 nM | 2400 nM | 240
3 | Fc1ccc(CC2CCN(CCCCc3ccccc3)CC2)cc1 | 40 nM | 2740 nM | 70
4 | C(/Cc1ccccc1)=C(\c1ccccc1)C1CCN(CCCCc2ccccc2)CC1 | 100 nM | 1390 nM | 14
5 | c1ccc(CCN2CCC(Cc3ccccc3)CC2)cc1 | 22 nM | 1760 nM | 80
6 | OC(c1ccc(F)cc1)C1CCN(CCc2ccccc2)CC1 (stereo unspecified) | 3 nM | 1520 nM | 460
7 | OC(c1ccccc1)C1CCN(CCCCc2ccccc2)CC1 (stereo unspecified) | 265 nM | > 10000 nM | > 35
8 | c1ccc(CCCCN2CCC(=C(c3ccccc3)c3ccccc3)CC2)cc1 | 20 nM | 220 nM | 11
9 | O=c1[nH]c2ccccc2c(=O)n1CCN1CCN(C(c2ccccc2)c2ccccc2)CC1 | 65 nM | 635 nM | 10
10 | O=c1[nH]c2ccccc2c(=O)n1CCN1CCC(C(c2ccccc2)c2ccccc2)CC1 | 18 nM | 52 nM | 3
11 | O=C(c1ccc(F)cc1)C1CCN(CCc2ccccc2)CC1 | 8.5 nM |  | 17
12 | c1ccc(CCN2CCC(=C(c3ccccc3)c3ccccc3)CC2)cc1 | 6.9 nM | 29 nM | 4
13 | O=C(c1ccccc1)N1CCN(CCCCc2ccccc2)CC1 | 180 nM | 8520 nM | 47
14 | O=C(c1ccccc1)C1CCN(CCc2ccccc2)CC1 | 9.6 nM | 800 nM | 83
15 | Fc1ccc(CC2CCN(CCc3ccccc3)CC2)cc1 | 18 nM | 2000 nM | 110
16 | OC(c1ccccc1)C1CCN(CCc2ccccc2)CC1 (stereo unspecified) [GLEMANSERIN] | 2.5 nM | 830 nM | 330
17 | O=C(c1ccc(F)cc1)C1CCN(CCCCc2ccccc2)CC1 | 5.3 nM |  | 120
18 | CN1CCN(C(=O)c2ccccc2)CC1 | > 10000 nM | > 10000 nM | 
19 | OC(c1ccc(F)cc1)C1CCN(CCCCc2ccccc2)CC1 (stereo unspecified) | 126 nM | 6600 nM | 52
20 | c1ccc(CCCCN2CCC(Cc3ccccc3)CC2)cc1 | 120 nM | 4120 nM | 34
21 | CN1CCC(C(=O)c2ccccc2)CC1 | 600 nM | > 10000 nM | > 16
22 | C(=C(\c1ccccc1)C1CCN(CCc2ccccc2)CC1)/c1ccccc1 | 19 nM |  | 
